Molecules are shown by their SMILES.

The target of data set [1] is T1, Indoleamine 2,3-dioxygenase 1 (Homo sapiens, UniProt P14902). The data set can be described thus: Inhibition of IDO1 in IFNgamma-stimulated human A375 cells assessed as reduction in L-Kyn level at 1 uM measured after 48 hrs by HPLC analysis relative to control. The procedure, abridged:
(§1)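 A375 cells, unstimulated or stimulated with recombinant human IFN-γ, were left untreated or treated with 1 µM compound for 48 h. L-Kyn was measured by HPLC and cell viability was assessed.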
Target sequence in this assay (P14902 whole entry, looked up): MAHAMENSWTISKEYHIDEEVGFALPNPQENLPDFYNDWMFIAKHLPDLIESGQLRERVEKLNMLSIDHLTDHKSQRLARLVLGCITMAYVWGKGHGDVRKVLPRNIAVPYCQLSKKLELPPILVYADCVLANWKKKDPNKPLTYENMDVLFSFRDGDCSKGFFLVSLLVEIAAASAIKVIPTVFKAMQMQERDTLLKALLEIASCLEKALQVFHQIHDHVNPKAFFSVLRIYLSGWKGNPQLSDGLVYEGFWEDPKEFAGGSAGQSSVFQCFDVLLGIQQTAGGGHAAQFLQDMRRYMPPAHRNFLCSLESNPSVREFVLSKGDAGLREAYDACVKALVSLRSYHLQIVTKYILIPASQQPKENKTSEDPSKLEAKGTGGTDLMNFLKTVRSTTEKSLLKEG

Data set [2] addresses T1, Indoleamine 2,3-dioxygenase 1. The data set can be described thus: Inhibition of IDO1 in IFNgamma-stimulated human A375 cells assessed as reduction in L-Kyn level measured after 48 hrs by HPLC analysis.
Target sequence in this assay (P14902 whole entry): as the sequence (P14902 whole entry, looked up) above
Data set [3] in a line: Cytotoxicity against human A375 cells assessed as cell viability at 1 uM measured after 48 hrs by MTT assay relative to control. The data set is classed as cell-based, A-375. To be noted: read-out: Activity. In outline: as §1
For orientation: Tetrazolium assays rely on reduction of a dye to a coloured formazan, in cell work by metabolically active cells.

Data set [4] can be described thus: Chemical stability of the compound. The class given is physicochemical.
Data set [5] has as its system Monocyte. The data set can be described thus: Cytotoxicity against PDAC patient derived monocytes assessed as reduction in cell viability at 30 uM measured after 24 hrs by Annexin-V APC/7-AAD staining based flow cytometric analysis. As to conditions: human; call rule not given here. The procedure, abridged:
(§2)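 Monocytes from healthy donors (n=3) and from PDAC patients (n=3) were treated for 24 h, with DMSO as control. Viability was normalized to untreated cells. Healthy-donor cells received a range of concentrations; PDAC cells received 30 µM.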

The subject of data set [6] is Monocyte. The experiment in a line: Cytotoxicity against human monocytes assessed as reduction in cell viability at 30 uM measured after 24 hrs by Annexin-V APC/7-AAD staining based flow cytometric analysis. In outline:
as §2
For orientation: Flow cytometry measures light scatter and fluorescence of single cells or particles in a stream.

A short description of data set [7]: Drug metabolism in CD-1 mouse liver microsomes assessed as benzimidazole oxidation at 50 uM measured after 1 hr by LC-HRMS analysis. The data set is classed as ADME, Microsome.
For data set [8], the target named is Indoleamine 2,3-dioxygenase 1 (Mus musculus, UniProt P28776). The data set can be described thus: Inhibition of mouse IDO1 transfected in P815 cells assessed as reduction in L-Kyn level measured after 16 hrs by HPLC analysis. The data set is classed as cell-based. The procedure, abridged: (§3)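 P815 mastocytoma cells stably expressing mouse IDO1 (P1.IDO1) or TDO (P1.TDO) were treated with serial dilutions for 16 h. L-Kyn secreted into the culture supernatant was quantified by HPLC, and an IC50 was determined in each line.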

The target of data set [9] is T1, Indoleamine 2,3-dioxygenase 1. The experiment in a line: Inhibition of IDO1 in IFNgamma-stimulated human DAN-G cells assessed as reduction in L-Kyn level measured after 48 hrs by HPLC analysis. The class given is cell-based.
Target sequence in this assay (P14902 whole entry): as the sequence (P14902 whole entry, looked up) above
The nature of data set [10]: Metabolic stability in CD-1 mouse liver microsomes assessed as parent compound remaining at 50 uM measured after 1 hr in presence of NADPH by UV-LC/MS analysis.
A short description of data set [11]: Metabolic stability in CD-1 mouse liver microsomes assessed as parent compound remaining at 50 uM measured after 1 hr in presence of NADPH generating system by UV-LC/MS analysis. The data set is classed as ADME, Microsome. As to conditions: read-out: Stability. The procedure, abridged:
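Mouse liver microsomes activated with NADPH. Residual parent compound was measured after 1 h incubation.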
On the technique in general: Liver microsomes are vesicles of endoplasmic reticulum, rich in cytochrome P450 enzymes.

Data set [12] in a line: Drug metabolism in CD-1 mouse liver microsomes assessed as oxidative N-dealkylation at 50 uM measured after 1 hr by LC-HRMS analysis. The data set is classed as ADME, Microsome.
A short description of data set [13]: Inhibition of CYP450 in rat liver microsomes assessed as reduction in aminopyrine N-demethylase activity preincubated for 3 mins followed by NADPH addition and measured after 15 mins by iodometric titration method. The class given is ADME. As to conditions: rat, microsomes, 0.25 h. The procedure, abridged:
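CYP inhibition read by aminopyrine N-demethylase activity, with IC50 determined from concentration–response curves. Ketoconazole (CYP3A inhibitor) served as reference.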

Data set [14] concerns the target T1, Indoleamine 2,3-dioxygenase 1. The data set can be described thus: Inhibition of IDO1 in IFNgamma-stimulated human MCF7 cells assessed as reduction in L-Kyn level measured after 48 hrs by HPLC analysis. The data set is classed as cell-based.
Target sequence in this assay (P14902 whole entry): as the sequence (P14902 whole entry, looked up) above
The target in data set [15] is Tryptophan 2,3-dioxygenase (Mus musculus, UniProt P48776). The experiment in a line: Inhibition of mouse TDO transfected in P815 cells assessed as reduction in L-Kyn level measured after 16 hrs by HPLC analysis. The class given is cell-based. The procedure, abridged: as §3
Chain of Tryptophan 2,3-dioxygenase (P48776 whole entry): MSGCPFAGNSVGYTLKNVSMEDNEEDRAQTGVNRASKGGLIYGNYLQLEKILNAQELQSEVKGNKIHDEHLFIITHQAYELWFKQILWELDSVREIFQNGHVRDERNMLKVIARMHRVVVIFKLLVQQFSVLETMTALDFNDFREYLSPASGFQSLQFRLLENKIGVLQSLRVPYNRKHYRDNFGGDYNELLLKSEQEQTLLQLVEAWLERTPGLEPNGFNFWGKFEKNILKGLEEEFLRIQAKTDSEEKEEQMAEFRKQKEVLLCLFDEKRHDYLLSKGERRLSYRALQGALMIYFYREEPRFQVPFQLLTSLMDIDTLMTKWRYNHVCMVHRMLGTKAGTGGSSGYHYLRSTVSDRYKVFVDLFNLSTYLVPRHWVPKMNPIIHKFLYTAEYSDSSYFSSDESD

Chain of Indoleamine 2,3-dioxygenase 1 (Mus musculus, UniProt P28776) (P28776 whole entry): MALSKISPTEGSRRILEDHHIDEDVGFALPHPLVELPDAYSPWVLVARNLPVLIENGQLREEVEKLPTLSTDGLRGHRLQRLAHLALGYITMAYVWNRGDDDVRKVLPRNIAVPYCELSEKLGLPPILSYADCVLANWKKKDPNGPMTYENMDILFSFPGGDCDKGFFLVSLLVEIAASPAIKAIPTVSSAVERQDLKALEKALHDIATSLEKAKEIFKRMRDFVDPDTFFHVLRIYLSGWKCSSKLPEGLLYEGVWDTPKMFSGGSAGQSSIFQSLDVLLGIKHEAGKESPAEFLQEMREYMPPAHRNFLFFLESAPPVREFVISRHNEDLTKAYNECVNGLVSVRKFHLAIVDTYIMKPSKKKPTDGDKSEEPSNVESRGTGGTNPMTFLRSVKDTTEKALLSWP

`O=C(NCc1cccc(Cn2cnc3ccc(Br)cc32)c1)c1cc(Br)c[nH]1`: the inhibition – broadly, the relative decrease from the control value, in per cent – in [1] was found to be 98%. For the same compound, the IC50 (in general, the concentration that inhibits the measured activity by half) in data set [2] is 19 nM. Moreover, the viability at 48 h, 1 µM in [3] is 99%. In data set [4], the Stability result is “Unstable”.

For `O=C(NCc1cccc(Cn2cnc3ccccc32)c1)c1ccc(Br)cc1`, the inhibition in data set [1] came to 98%. Moreover, the IC50 in [2] turned out to be 134 nM. The viability at 48 h, 1 µM in [3] was 96%.

Take `O=C(NCc1cccc(Cn2cnc3ccccc32)c1)c1cccs1`: in data set [1], the inhibition worked out at 62%. In data set [3], the viability at 48 h, 1 µM stood at 98%.

Take `Cc1ccc(C(=O)NCc2cccc(Cn3cnc4ccccc43)c2)cc1`: the inhibition in data set [1] was determined as 88%. Besides, in data set [2], the half-inhibitory concentration (IC50) was found to be 327 nM. In data set [3], the viability at 48 h, 1 µM stood at 94%.

Turning to `O=C(NCc1cccc(Cn2cnc3ccccc32)c1)c1cc2ccccc2o1`, the inhibition in [1] stood at 91%. Further, the 50% inhibitory concentration (IC50) in data set [2] amounted to 413 nM. Moreover, in data set [3], the viability at 48 h, 1 µM is 100%.

For `Cc1cc(C(=O)NCc2cccc(Cn3cnc4ccccc43)c2)ccc1C#N`, in [1], the inhibition was 44%. In data set [3], the viability at 48 h, 1 µM is 94%.

Turning to `N#Cc1ccc(C(=O)NCc2cccc(Cn3cnc4ccccc43)c2)c(F)c1`, the inhibition in data set [1] turned out to be 37%. Moreover, the viability at 48 h, 1 µM in [3] was 99%.

Regarding `O=C(OCc1cccc(Cn2cnc3ccccc32)c1)c1cc(Br)c[nH]1`, in data set [1], the inhibition was determined as 0%. Further, the viability at 48 h, 1 µM in data set [3] came out at 100%.

Take `O=C(NCc1cccc(Cn2cnc3ccccc32)c1)c1ccc[nH]1`: the inhibition in data set [1] was found to be 72%. For the same compound, in [3], the viability at 48 h, 1 µM came out at 94%.

Regarding `NS(=O)(=O)NCCNc1nonc1C(=NO)Nc1ccc(F)c(Br)c1` [EPACADOSTAT], the Activity entry in data set [5] and in data set [6] was “Non-Toxic” each time. Also, in data set [3], the viability at 48 h, 1 µM turned out to be 97%.

As for `CC(=O)NCC(=O)NCc1cccc(Cn2cnc3ccccc32)c1`, the inhibition in data set [1] was found to be 0%. The viability at 48 h, 1 µM in [3] is 100%.

Take `COc1ccc2[nH]c(C(=O)NCc3cccc(Cn4cnc5ccccc54)c3)cc2c1`: the viability at 48 h, 1 µM in data set [3] is 55%.

Regarding `O=C(NCc1cccc(Cn2cnc3ccccc32)c1)c1ccccc1`, the inhibition in [1] turned out to be 32%. Further, the viability at 48 h, 1 µM in data set [3] worked out at 98%.

For the compound `O=C(NCc1cccc(Cn2cnc3ccccc32)c1)c1cc2cc(O)ccc2[nH]1`, in data set [1], the inhibition stood at 71%. Besides, in [2], the IC50 came to 781 nM. Besides, the viability at 48 h, 1 µM in data set [3] is 99%.

On to `O=C(NCc1cccc(Cn2cnc3ccccc32)c1)c1ccc(F)cc1`, for which the inhibition in data set [1] amounted to 88%. In data set [2], the IC50 turned out to be 961 nM. Besides, the viability at 48 h, 1 µM in [3] was found to be 89%.

For `O=C(NCc1cccc(Cn2cnc3ccccc32)c1)c1ccco1`, in [1], the inhibition came to 25%. Besides, the viability at 48 h, 1 µM in [3] worked out at 100%.

`Cc1ccc2[nH]c(C(=O)NCc3cccc(Cn4cnc5ccccc54)c3)cc2c1`: in data set [1], the inhibition stood at 90%. For the same compound, the half-inhibitory concentration (IC50) in data set [2] came out at 636 nM. Besides, in data set [3], the viability at 48 h, 1 µM was 99%.

For the compound `NCCCC(=O)NCc1cccc(Cn2cnc3ccccc32)c1`, the inhibition in data set [1] came out at 0%. Also, the viability at 48 h, 1 µM in [3] amounted to 100%.

`O=C(NCc1cccc(Cn2ccc3ccccc32)c1)c1cc(Br)c[nH]1`: the inhibition in data set [1] is 0%. The viability at 48 h, 1 µM in data set [3] came to 100%.

Regarding `O=C(NCc1cccc(Cn2cnc3ccccc32)c1)c1ccc(Cl)cc1`, in [1], the inhibition was 99%. For the same compound, in data set [2], the IC50 turned out to be 477 nM. Further, the viability at 48 h, 1 µM in data set [3] was determined as 96%.

For the compound `O=C(CCN1CCOCC1)NCc1cccc(Cn2cnc3ccccc32)c1`, in data set [1], the inhibition came to 0%. In addition, in [3], the viability at 48 h, 1 µM is 100%.

For `O=C(NCc1cccc(Cn2cnc3ccccc32)c1)c1ccc(C(F)(F)F)cc1`, the inhibition in data set [1] amounted to 81%. Further, the viability at 48 h, 1 µM in data set [3] was 97%.

Regarding `N#Cc1ccc(C(=O)NCc2cccc(Cn3cnc4ccccc43)c2)cc1F`, the inhibition in [1] worked out at 32%. In data set [3], the viability at 48 h, 1 µM turned out to be 100%.

In the case of `O=C(Cc1ccc2c(c1)OCO2)NCc1cccc(Cn2cnc3ccccc32)c1`, the inhibition in [1] was determined as 5%. Further, the viability at 48 h, 1 µM in data set [3] turned out to be 96%.

Consider `O=C(NCc1cccc(Cn2cnc3ccccc32)c1)c1nc2ccccc2[nH]1`, for which, in data set [1], the inhibition worked out at 83%. For the same compound, the IC50 in [2] was 407 nM. The viability at 48 h, 1 µM in [3] was 100%.

For `O=C(CNC(=O)c1ccccc1)NCc1cccc(Cn2cnc3ccccc32)c1`, the inhibition in data set [1] is 13%. The viability at 48 h, 1 µM in data set [3] is 99%.

For `N#Cc1ccc(C(=O)NCc2cccc(Cn3cnc4ccccc43)c2)cc1`, the Drug metabolism result in data set [7] and in [12] was “Metabolite_Detected” in each case. Besides, the inhibition in data set [1] turned out to be 88%. The half-maximal inhibitory concentration (IC50) in data set [2] amounted to 90 nM; in data set [8], 112 nM; in [9], 1940 nM; in [14] it was 110 nM; in [15] it was 32.3 µM. The viability at 48 h, 1 µM in [3] turned out to be 100%. For the same compound, the remaining at 1 h, 50 µM in data set [10] and in data set [11] was 59% in each case. In addition, the “inhibition (INH)” value in data set [13] is listed as “Not Active”.

For the compound `O=C(NCc1cccc(Cn2cnc3ccccc32)c1)c1cc2ccccc2s1`, the inhibition in [1] is 77%. Also, the viability at 48 h, 1 µM in [3] was 88%.

The values are drawn from ChEMBL document CHEMBL4354865 (J Med Chem, 2020).
